Data from ChEMBL document CHEMBL1152788, “Naphthylisopropylamine and N-benzylamphetamine derivatives as monoamine oxidase inhibitors” (Bioorg Med Chem, 2009).
Structures can show the parent of a compound that is named as a salt.

How the values were obtained:
[1] = molecular target: T1, Amine oxidase [flavin-containing] A (Rattus norvegicus, UniProt P21396); test: Inhibition of MAOA in rat brain mitochondria
T1 sequence (P21396 whole entry): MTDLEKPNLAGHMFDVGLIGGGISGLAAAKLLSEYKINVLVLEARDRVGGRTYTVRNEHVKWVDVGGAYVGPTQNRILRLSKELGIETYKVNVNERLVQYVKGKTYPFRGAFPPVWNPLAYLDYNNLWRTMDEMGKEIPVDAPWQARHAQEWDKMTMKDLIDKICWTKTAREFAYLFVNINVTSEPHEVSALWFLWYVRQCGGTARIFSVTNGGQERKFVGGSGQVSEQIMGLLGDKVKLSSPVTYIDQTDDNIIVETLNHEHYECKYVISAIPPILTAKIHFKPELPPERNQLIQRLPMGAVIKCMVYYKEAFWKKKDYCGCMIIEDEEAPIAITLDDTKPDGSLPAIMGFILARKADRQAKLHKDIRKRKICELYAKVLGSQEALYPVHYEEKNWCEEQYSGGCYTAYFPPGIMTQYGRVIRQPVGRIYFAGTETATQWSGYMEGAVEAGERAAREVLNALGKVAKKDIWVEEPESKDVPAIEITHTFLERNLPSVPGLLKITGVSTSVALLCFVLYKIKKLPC
Summary of the method: (§1)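 Substrate is 5-HT for MAO-A and DMAPEA for MAO-B. Substrates and their metabolites are measured by HPLC with electrochemical detection. Percent inhibition is taken against enzyme treated the same way without inhibitor and plotted against −log inhibitor concentration to give IC50. Runs are at least two independent experiments, each in triplicate. Ki is from IC50 by Cheng–Prusoff, using the substrate's Km.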

[2] = molecular target: T2, Amine oxidase [flavin-containing] B (Rattus norvegicus, UniProt P19643); test: Inhibition of MAOB in rat brain mitochondria; summary of the method: as §1
T2 sequence (P19643 whole entry): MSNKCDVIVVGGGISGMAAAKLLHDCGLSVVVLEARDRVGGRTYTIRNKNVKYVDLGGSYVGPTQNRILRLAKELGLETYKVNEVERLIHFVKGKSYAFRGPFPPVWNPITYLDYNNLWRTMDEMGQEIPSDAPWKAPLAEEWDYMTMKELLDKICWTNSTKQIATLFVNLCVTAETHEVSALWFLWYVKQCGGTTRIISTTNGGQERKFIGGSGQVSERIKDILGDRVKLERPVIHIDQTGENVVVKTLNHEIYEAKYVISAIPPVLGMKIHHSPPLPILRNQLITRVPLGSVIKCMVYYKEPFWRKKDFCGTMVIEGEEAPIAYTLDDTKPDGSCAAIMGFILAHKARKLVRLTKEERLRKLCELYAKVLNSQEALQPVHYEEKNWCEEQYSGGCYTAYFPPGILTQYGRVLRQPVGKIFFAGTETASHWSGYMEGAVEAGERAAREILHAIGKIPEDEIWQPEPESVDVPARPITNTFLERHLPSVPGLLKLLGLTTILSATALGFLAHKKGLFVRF

Structure (SMILES)	Ki [1]	Ki [2]
COc1ccc(CNC(C)Cc2ccc(SC)cc2)cc1 (stereo unspecified)	> 100 µM	
CCCCOc1ccc2cc(CC(C)NCc3ccccc3)ccc2c1 (stereo unspecified)	14.5 µM	22.2 µM
CCCOc1ccc(CC(C)N)cc1 (stereo unspecified)	0.13 µM	> 100 µM
CC(N)Cc1ccc2ccccc2c1 (stereo unspecified)	0.42 µM	> 100 µM
CC(N)Cc1cccc2ccccc12 (stereo unspecified)	5.63 µM	> 100 µM
CC(N)Cc1ccccc1 (stereo unspecified) [AMPHETAMINE SULFATE]	12.2 µM	
CCCCOc1ccc(CC(C)N)cc1 (stereo unspecified)	0.32 µM	> 100 µM
CCOc1ccc(CC(C)N)cc1 (stereo unspecified)	0.22 µM	> 100 µM
CC(N)Cc1ccc2cc(OCc3ccccc3)ccc2c1 (stereo unspecified)	3.78 µM	2.56 µM
COc1ccc2cc(CC(C)NCc3ccccc3)ccc2c1 (stereo unspecified)	6.93 µM	24.7 µM
CSc1ccc(CC(C)N)cc1 (stereo unspecified) [4-METHYLTHIOAMPHETAMINE]	0.25 µM	
CSc1ccc(CC(C)NCc2ccccc2)cc1 (stereo unspecified)	> 100 µM	> 100 µM
COc1ccc2cc(CC(C)N)ccc2c1 (stereo unspecified)	0.18 µM	16.3 µM
CCCCOc1ccc(CNC(C)Cc2ccc(SC)cc2)cc1 (stereo unspecified)	90 µM	
CCCOc1ccc2cc(CC(C)N)ccc2c1 (stereo unspecified)	0.68 µM	13.5 µM
CSc1ccc2cc(CC(C)N)ccc2c1 (stereo unspecified)	0.5 µM	
CSc1ccc(CC(C)NCc2ccc(OCc3ccccc3)cc2)cc1 (stereo unspecified)	> 100 µM	
CC(N)Cc1ccc(OCc2ccccc2)cc1 (stereo unspecified)	3.42 µM	0.71 µM
CCCCOc1ccc2cc(CC(C)N)ccc2c1 (stereo unspecified)	1.53 µM	
CSc1ccc(CC(C)NCc2ccc(O)cc2)cc1 (stereo unspecified)	> 100 µM	> 100 µM
CCOc1ccc2cc(CC(C)N)ccc2c1 (stereo unspecified)	0.45 µM	13.6 µM
COc1ccc(CC(C)N)cc1 (stereo unspecified) [PARA-METHOXYAMPHETAMINE]	0.25 µM	
